Bioassay records: PubChem, several laboratories
This is a sample that favours compounds with a hit; in the whole collection about 1.2% have one here.
MsrA act = bovine methionine sulfoxide reductase A activation | 360,000 tested, 0.3% active | purified bovine MsrA, absorbance read-out | activation, % at 10.6 µM; in the data active = activation above about 7.5%;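 note: 0% = vehicle and 100% = reference activator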
Bfl-1 A1 inh = inhibitors of the anti-apoptotic protein A1, read as caspase activation. 330,000 tested, 0.066% active. MEF A1-2A-BIM cells, Caspase-Glo 3/7 luminescence, 3 h; percent of clofoctol response, vehicle zero. caspase activation, % (test concentration not listed);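 active = over half of replicate activation scores above 10%, or exactly half above 10 with the replicate mean above 10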
MsrA inhibitor = inhibitors of bovine MsrA; inhibition, % at 15.5 µM; 360,000 tested, 0.75% active; purified bovine MsrA, absorbance read-out; AID 651718;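 note: 0% = vehicle wells with enzyme and 100% = reference inhibitor wells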
procasp7 counter = counter-screen for procaspase-3 activators: activators of human procaspase-7; recombinant procaspase-7, Ac-DEVD-pNA absorbance 405 nm; D23A/D198A/D206A triple mutant, cannot self-cleave; scale: DMSO 0, 5 µM enzyme 100; AID 463210; activation, % at 8.5 µM; P55210; 330,000 tested, 0.093% active;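 active = percent activation above the screen-wide mean plus 3 SD, cut at about 25% in these data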
Target sequence (P55210 whole entry D23A/D198A/D206A): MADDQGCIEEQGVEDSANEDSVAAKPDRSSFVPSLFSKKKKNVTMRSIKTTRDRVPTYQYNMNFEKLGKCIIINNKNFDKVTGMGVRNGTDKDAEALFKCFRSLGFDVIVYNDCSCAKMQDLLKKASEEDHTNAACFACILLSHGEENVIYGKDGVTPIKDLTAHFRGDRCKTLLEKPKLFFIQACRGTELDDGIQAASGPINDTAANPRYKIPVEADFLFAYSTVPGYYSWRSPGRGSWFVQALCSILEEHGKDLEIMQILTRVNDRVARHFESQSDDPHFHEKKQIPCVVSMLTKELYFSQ
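buffer or medium = Zinc-free HEPES/NaCl buffer, pH 7.4 | material = Procaspase-7 triple mutant (PC-7 D3A) | input = 2 µM procaspase-7 mutant as dispensed | signal = Epi-absorbance of released pNA at 405 nm, two timepoints | timing = 1 h preincubation, 2 h reaction | replicates = singlicate compound testing | evaluation = % activation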
proCasp3 act = activators of human procaspase-3; P42574; recombinant procaspase-3 D3A, Ac-DEVD-pNA absorbance 405 nm; activation, % at 8.5 µM; 330,000 tested, 0.11% active; AID 463141;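 active = activation above the mean of all tested compounds plus 3 SD, cut at about 21% in these data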;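 note: 0% = DMSO alone and 100% = DMSO wells spiked with extra 5 µM PC-3 D3A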
Target sequence (P42574 whole entry D9A/D28A/D175A): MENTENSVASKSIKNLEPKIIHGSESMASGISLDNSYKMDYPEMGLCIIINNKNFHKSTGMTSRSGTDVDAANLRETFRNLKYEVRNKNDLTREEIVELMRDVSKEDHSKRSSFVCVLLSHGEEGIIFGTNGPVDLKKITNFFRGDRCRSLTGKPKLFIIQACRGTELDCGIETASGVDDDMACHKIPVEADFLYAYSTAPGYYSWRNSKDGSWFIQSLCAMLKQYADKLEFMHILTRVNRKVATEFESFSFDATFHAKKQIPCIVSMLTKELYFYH
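Assay system: Autoprocessing-dead procaspase-3 D3A mutant enzyme; also added: Ac-DEVD-pNA; doses: one concentration, 8.5 µM nominal, 0.8% DMSO; times: 1 h compound preincubation, 2 h substrate hydrolysis at 25 °C; technique: 405 nm absorbance of p-nitroaniline, reads at 0 and 120 min; measure: % activation between DMSO and enzyme-spiked controls; repeats: single replicate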
PC3 D3A act = activates human procaspase-3, dual activator counter-screen. shares compounds with procasp7 counter. recombinant PC-3 D3A, Ac-DEVD-pNA absorbance 405 nm; aspartates 9, 28, 175 changed to alanine; 100% = enzyme control. activation, % at 8.5 µM. 290 tested, under 10 active. AID 493114;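 active = mean percent activation across triplicates above a set limit taken from the earlier primary procaspase-3 screen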;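 note: 0% = DMSO wells and 100% = DMSO wells with 5 µM added PC-3 D3A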
Procasp7 act = activates human procaspase-7, confirming dual procaspase activators; recombinant procaspase-7, Ac-DEVD-pNA absorbance 405 nm; D23A/D198A/D206A mutant that cannot self-cleave; activation, % at 8.5 µM; shares compounds with procasp7 counter; 290 tested, under 10 active;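 active = mean activation above a set limit carried over from the earlier primary screen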;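 note: 0% = DMSO only and 100% = DMSO with added 5 µM PC-7 enzyme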
MsrA act confirm = bovine methionine sulfoxide reductase A activation confirmed | shares compounds with MsrA act | purified bovine MsrA, absorbance read-out | activation, % at 10.6 µM | 1,000 tested, 12% active | AID 602270; in the data active = activation above about 4%;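 note: enzyme coupled to thioredoxin and thioredoxin reductase with NADPH; 0% = vehicle wells and 100% = reference activator wells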
MsrA inh confirm = bovine MsrA inhibition, confirmed. shares compounds with MsrA inhibitor. purified bovine MsrA, absorbance read-out. inhibition, % at 15.5 µM. 2,300 tested, 41% active. AID 651822;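 note: coupled to thioredoxin reductase with NADPH and selenocystamine and DMSO as substrate; 0% = vehicle only and 100% = full effect of reference inhibitor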
* = called active by the depositor; ? = inconclusive; / = no result given. Cut-off read from the data, not from the text of the source, unless noted: active = inhibition above about 4.5%; inactive = the rest.

SMILES	MsrA act	Bfl-1 A1 inh	MsrA inhibitor	procasp7 counter	proCasp3 act	MsrA act confirm	others
N#CCOC(=O)c1cc(S(=O)(=O)N2CCCCC2)ccc1N1CCOCC1	12*	0	0	1	8	-3
CS(=O)(=O)N1N=C(c2ccco2)CC1c1ccco1 (configuration not stated)	-9	0	-1	36*	-15	/	PC3 D3A act=-8;Procasp7 act=-14
COc1cccc(C2=CC(c3cccc(OC)c3OC)n3nnnc3N2)c1 (configuration not stated)	-8	0	14*	5	0	/	MsrA inh confirm=9.3*
COC(=O)c1cc2c(c3c4cc(C)ccc4n(S(=O)(=O)c4ccc(C)cc4)c13)C(=O)N(C)C2	/	/	1	/	/	/
CC(C)NS(=O)(=O)c1ccc(NC(=O)C(C)Oc2ccc(C(=O)c3ccccc3)cc2)cc1 (configuration not stated)	8.5*	-1	-1	4	-4	-4
O=C(Nc1ccccc1)c1cc2ccccc2c(=O)s1	-13	0	0	8	1	/
Cc1cccc(NC(=S)N(CCN(C)C)Cc2cc3cccc(C)c3[nH]c2=O)c1	20*	-1	1	12	4	-1
CCN(CC)S(=O)(=O)c1ccc(NC(=O)CCC2CCCCC2)cc1	-2	1	1	8	4	/
O=C(O)CSc1cc(NS(=O)(=O)c2ccc(Cl)cc2)c2ccccc2c1O	7.8*	1	9.5*	-22	-9	0	MsrA inh confirm=0
O=C(NN1C(=O)c2cc(Br)ccc2NC1c1cc(Br)cc(Br)c1O)c1ccncc1 (configuration not stated)	8.9*	0	0	4	7	-4
Cc1nnc(N/N=C/c2ccco2)n1N	16*	0	1	-1	-3	-2
O=C(c1sc2cccc(Cl)c2c1Cl)N1CCN(CCc2ccccn2)CC1	-5	0	1	3	-2	/
Cc1ccc2nc(-c3ccc(NC(=O)C(C)Sc4nncs4)cc3)sc2c1 (configuration not stated)	-3	-1	0	30*	3	/	PC3 D3A act=2;Procasp7 act=-2
Cc1cc(C)n2nc(N)c(N=Nc3ccccc3)c2n1	-2	-2	5.2*	-4	-4	/	MsrA inh confirm=4
O=C1C(Cl)=C(Nc2ccc(O)cc2)C(=O)c2ccccc21	9.2*	0	17*	-28	-12	7.0*	MsrA inh confirm=12*
CC(=O)Nc1ccccc1-c1cccc2nccn12	-1	/	1	/	/	/
C[C@H](O)[C@@H]1C(=O)N2CCc3c([nH]c4c(-c5ccc6c(c5)OCO6)cccc34)[C@@H]2C[C@@H]1N(C)C(=O)Nc1ccccc1	/	/	0	/	/	/
O=C1[C@H]2C(c3ccccc3)=NN(c3ccccc3)[C@H]2C(=O)N1c1ccccc1	-3	-1	2	40*	32*	/	PC3 D3A act=-31;Procasp7 act=-36
Cc1cccc(CN2CCN(C3CN(Cc4cn(Cc5ccc(C(F)(F)F)cc5)nn4)S(=O)(=O)C3)CC2)c1 (configuration not stated)	/	/	1	/	/	/
COc1ccc(/C=N/NC2=NS(=O)(=O)c3ccccc32)cc1OC(C)=O	15*	1	5.4*	9	1	-4	MsrA inh confirm=4
Cc1ccc(NC(=O)/C=C2\NC(=O)CS2)cc1	-3	1	1	5	0	/
CC(=O)c1ccc(-c2ccc(C(=O)N3CCN(c4ccc(F)cc4)CC3)o2)cc1	-5	0	1	1	6	/
Cc1ccc(-c2nn(-c3ccccc3)cc2C=C2C(=O)CC(C)(C)CC2=O)cc1	-1	-1	0	2	-4	/
N#CCNC(=O)c1nn2c(C(F)(F)F)cc(-c3ccccc3)nc2c1Br	-2	0	-1	26*	-10	/	PC3 D3A act=0;Procasp7 act=1
O=C(c1ccco1)c1cc2c(ccc3ccccc32)oc1=O	-4	-1	13*	26*	9	/	PC3 D3A act=-7;Procasp7 act=-8;MsrA inh confirm=28*
SMILES	MsrA act	Bfl-1 A1 inh	MsrA inhibitor	procasp7 counter	proCasp3 act	MsrA act confirm	others
COC(=O)c1cccc(N(CC(=O)NC2CCCC2)C(=O)CCC(=O)Nc2cc(C)on2)c1	-1	1	0	57*	0	/	PC3 D3A act=3;Procasp7 act=-1
CN(C)C1CN(Cc2cn(Cc3ccc(C(F)(F)F)cc3)nn2)S(=O)(=O)C1 (configuration not stated)	-4	/	0	/	/	/
COc1ccc(C(=O)Nc2nc(C)c(C(=O)N(C)C)s2)cc1OC	1	-2	2	2	6	/
COc1ccc(Nc2ccc(C(F)(F)F)cc2[N+](=O)[O-])cn1	13*	0	24*	15	0	1	MsrA inh confirm=18*
CCOc1cc(/C=N/Nc2nnc(C)n2N)ccc1OC(C)=O	27*	1	0	/	/	1
CCOC(=O)c1cc2nc(OCC)nc(OCC)c2[nH]1	8.7*	/	1	/	/	-1
O=C1c2[nH]nc(-c3ccccc3)c2C(c2ccc(F)cc2)N1Cc1ccccc1 (configuration not stated)	/	/	0	/	/	/
COc1ccccc1COCC(O)CNCC1(N2CCCCC2)CCCCC1 (configuration not stated)	-1	1	0	-2	-9	/
CCCCNC(=O)CC1S/C(=N/N=C/c2ccc(OC)cc2)NC1=O (configuration not stated)	-1	1	1	5	7	/
CCCCn1nnnc1C(c1cc2ccccc2o1)N1CCN(C/C=C/c2ccccc2)CC1 (configuration not stated)	1	/	0	/	/	/
CCc1cc2c(nc1CC)CCCN2S(=O)(=O)c1ccccc1C	/	/	0	/	/	/
Cn1c(=O)c2c(nc(CCc3ccccc3)n2C)n(C)c1=O	-3	/	-1	/	/	/
CCCCOCCCNC(=O)C[C@H]1C[C@@]2(C(=O)OC)C(=C[C@H](C(C)C)O[C@@H]2C2CC2)N(Cc2ccccc2)C1=O	/	/	1	/	/	/
CN(Cc1cn[nH]c1-c1ccc2c(c1)OCO2)C1CCOCC1	-2	0	0	0	8	/
Cc1ccc(C(=O)N/N=C/C2=Cc3ccccc3OC2C)cc1 (configuration not stated)	-3	-1	2	34*	-1	/	PC3 D3A act=0;Procasp7 act=1
COc1cc(-n2c(=O)c3ccccc3n(Cc3cccnc3)c2=O)cc(OC)c1OC	-5	0	1	27*	-7	/	PC3 D3A act=2;Procasp7 act=1
Cc1ccc(-n2nnnc2CNC(=O)C2CC(=O)N(c3ccc(F)cc3)C2)cc1C (configuration not stated)	7.7*	?	-1	4	6	-1
CCC(=O)N(Cc1cc(=O)[nH]c2ccccc12)c1ccccc1	-6	?	1	-2	4	/
COC(=O)c1cc2c(c3c4cc(F)ccc4n(S(=O)(=O)c4ccc(C)cc4)c13)C(=O)N(c1ccc(OC)cc1)C2	/	/	0	/	/	/
OC[C@@H]1CN(Cc2cccnc2)C[C@H](n2cnc3c(N4CCCC4)ncnc32)O1	0	/	0	/	/	/
